Laboratory results taken from ChEMBL document CHEMBL4330181, “Cytosine-Based TET Enzyme Inhibitors” (ACS Med Chem Lett, 2019).
Calls of active or inactive are those of the source. No cut-off for these calls is given here.

Assays:
[1] = molecular target: Methylcytosine dioxygenase TET1 (Homo sapiens) (UniProt Q8NFU7); assay: Inhibition of recombinant human N-terminal FLAG-tagged TET1 (1418 to 2136 residues) expressed in baculovirus infected sf9 cells assessed as reduction in oxidation of methylated dsDNA at 100 uM after 2 hrs by chemiluminescence assay relative to control
How it was run: (§1)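 ELISA of oxidation of methylated double-stranded DNA by recombinant human TET1 or TET2, inhibitor tested at 100 μM. N = 3, mean ± SEM; two-way ANOVA.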

[2] = molecular target: Methylcytosine dioxygenase TET2 (Homo sapiens) (UniProt Q6N021); assay: Inhibition of recombinant human C-terminal His/N-terminal FLAG-tagged TET2 (1129 to 2002 residues) expressed in baculovirus infected sf9 cells assessed as reduction in oxidation of methylated dsDNA at 100 uM after 2 hrs by chemiluminescence assay relative to control; how it was run: as §1
Mus musculus = species on record: Mus musculus; assay: Inhibition of TET in mouse HT22 cells assessed as reduction in global DNA 5-hmc level at 10 uM after 24 hrs by spectrophotometric method; format: cell-based
How it was run: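 HT-22 immortalized mouse hippocampal neurons dosed at 10 μM in 1% DMSO for 24 h, then lysed; DNA extracted and 5hmC detected with a 5hmC-specific antibody, colorimetric read-out giving percent 5hmC of all cytosine species. Vehicle control; N = 6 biological replicates per group, mean ± SEM, one-way ANOVA.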

[3] = molecular target: DNA (cytosine-5)-methyltransferase 3A (Homo sapiens) (UniProt Q9Y6K1); assay: Inhibition of DNMT3A (unknown origin) at 500 uM
Sequence of DNA (cytosine-5)-methyltransferase 3A (Homo sapiens) (Q9Y6K1 whole entry, looked up): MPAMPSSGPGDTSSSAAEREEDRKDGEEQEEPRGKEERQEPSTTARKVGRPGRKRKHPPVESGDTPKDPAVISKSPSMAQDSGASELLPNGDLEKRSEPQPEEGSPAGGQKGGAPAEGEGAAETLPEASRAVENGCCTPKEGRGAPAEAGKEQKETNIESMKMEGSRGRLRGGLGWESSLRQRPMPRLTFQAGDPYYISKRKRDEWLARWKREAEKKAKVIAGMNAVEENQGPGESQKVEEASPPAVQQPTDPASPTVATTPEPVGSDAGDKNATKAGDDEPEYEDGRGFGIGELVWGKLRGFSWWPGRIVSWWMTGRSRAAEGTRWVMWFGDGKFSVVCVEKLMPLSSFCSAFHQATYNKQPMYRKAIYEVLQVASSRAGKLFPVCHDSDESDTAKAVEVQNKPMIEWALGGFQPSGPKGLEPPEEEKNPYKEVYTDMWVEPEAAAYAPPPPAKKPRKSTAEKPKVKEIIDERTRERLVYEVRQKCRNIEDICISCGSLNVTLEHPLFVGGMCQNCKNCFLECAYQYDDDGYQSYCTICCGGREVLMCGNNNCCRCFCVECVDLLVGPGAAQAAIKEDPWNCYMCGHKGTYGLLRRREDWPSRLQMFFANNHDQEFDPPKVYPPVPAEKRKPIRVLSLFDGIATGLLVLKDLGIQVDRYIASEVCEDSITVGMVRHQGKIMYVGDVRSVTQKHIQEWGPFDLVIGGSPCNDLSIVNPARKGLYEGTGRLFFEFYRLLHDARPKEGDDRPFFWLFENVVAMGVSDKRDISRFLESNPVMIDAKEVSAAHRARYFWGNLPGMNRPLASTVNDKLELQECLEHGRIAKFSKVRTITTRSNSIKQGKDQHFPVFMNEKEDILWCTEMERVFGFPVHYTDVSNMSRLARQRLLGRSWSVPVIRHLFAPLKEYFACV

Sequence of Methylcytosine dioxygenase TET1 (Homo sapiens) (Q8NFU7 whole entry, the tested form may be a part): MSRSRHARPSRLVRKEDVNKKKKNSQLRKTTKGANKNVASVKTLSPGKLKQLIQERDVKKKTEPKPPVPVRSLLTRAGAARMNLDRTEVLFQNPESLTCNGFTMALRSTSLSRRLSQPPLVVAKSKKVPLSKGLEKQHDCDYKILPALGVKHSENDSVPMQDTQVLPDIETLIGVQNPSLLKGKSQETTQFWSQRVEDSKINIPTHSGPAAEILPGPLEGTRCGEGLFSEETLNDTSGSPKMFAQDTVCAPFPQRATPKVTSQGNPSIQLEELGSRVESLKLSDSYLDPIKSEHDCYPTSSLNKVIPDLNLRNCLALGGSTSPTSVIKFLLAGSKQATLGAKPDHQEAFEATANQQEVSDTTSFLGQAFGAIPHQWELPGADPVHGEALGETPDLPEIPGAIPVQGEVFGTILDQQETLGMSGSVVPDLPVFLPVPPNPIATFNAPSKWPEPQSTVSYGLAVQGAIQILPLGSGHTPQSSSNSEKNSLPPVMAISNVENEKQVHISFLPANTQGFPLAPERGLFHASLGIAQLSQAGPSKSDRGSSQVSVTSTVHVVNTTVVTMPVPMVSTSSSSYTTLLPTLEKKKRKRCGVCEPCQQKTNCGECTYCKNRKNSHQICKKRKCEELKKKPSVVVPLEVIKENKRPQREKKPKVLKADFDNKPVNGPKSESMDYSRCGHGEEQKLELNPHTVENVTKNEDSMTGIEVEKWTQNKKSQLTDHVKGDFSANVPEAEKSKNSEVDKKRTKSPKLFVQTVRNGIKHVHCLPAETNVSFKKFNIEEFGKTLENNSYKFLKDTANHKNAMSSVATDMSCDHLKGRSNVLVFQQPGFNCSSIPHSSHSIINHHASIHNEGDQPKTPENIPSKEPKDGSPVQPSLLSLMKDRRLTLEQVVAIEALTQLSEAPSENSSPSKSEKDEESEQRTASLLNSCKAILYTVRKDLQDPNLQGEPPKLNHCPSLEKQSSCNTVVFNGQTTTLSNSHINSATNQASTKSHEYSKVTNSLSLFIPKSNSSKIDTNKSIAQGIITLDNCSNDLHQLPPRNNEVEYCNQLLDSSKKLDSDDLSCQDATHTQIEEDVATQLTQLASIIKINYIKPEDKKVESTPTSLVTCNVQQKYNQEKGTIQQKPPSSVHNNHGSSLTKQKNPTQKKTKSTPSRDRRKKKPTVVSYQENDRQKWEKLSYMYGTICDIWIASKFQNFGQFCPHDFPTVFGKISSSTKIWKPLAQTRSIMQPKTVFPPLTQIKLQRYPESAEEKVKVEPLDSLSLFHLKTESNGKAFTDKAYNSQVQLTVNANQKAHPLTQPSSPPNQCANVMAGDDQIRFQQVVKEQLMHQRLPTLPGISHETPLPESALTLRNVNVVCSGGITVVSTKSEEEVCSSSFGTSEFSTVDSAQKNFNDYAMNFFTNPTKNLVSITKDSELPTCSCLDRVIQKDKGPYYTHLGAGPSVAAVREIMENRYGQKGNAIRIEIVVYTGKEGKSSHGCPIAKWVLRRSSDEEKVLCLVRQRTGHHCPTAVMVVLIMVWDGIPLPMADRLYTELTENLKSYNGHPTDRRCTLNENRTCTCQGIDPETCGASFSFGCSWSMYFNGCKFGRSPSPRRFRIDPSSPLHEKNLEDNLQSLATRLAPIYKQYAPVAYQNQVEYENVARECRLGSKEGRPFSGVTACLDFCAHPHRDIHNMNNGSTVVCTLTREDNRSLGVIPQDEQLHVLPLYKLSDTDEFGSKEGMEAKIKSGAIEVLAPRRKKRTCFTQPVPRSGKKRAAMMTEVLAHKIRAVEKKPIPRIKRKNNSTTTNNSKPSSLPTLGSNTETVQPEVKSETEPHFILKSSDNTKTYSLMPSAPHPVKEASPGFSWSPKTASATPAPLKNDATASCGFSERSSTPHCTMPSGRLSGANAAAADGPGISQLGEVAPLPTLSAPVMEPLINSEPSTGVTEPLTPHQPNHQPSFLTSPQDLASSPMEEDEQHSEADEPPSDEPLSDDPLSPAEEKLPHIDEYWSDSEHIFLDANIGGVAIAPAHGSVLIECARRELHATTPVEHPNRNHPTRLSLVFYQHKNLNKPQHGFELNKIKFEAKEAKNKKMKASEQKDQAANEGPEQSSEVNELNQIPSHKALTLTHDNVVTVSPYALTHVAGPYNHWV

| Structure (SMILES) | inhibition [1] | inhibition [2] | inhibition [3] | inhibition (Mus musculus) |
| --- | --- | --- | --- | --- |
| Nc1nc(=O)n(-c2ccccc2-c2ccccc2)cc1Cl | inactive | inactive | – | – |
| Nc1nc(=O)n(-c2ccccc2)cc1Cl | 57% | 43% | – | inactive |
| Nc1nc(=O)n(-c2ccccc2)cc1C(F)(F)F | inactive | inactive | – | – |

The next lines start with results.

| inhibition [1] | inhibition [2] | inhibition [3] | Structure (SMILES) | inhibition (Mus musculus) |
| --- | --- | --- | --- | --- |
| inactive | inactive | – | Nc1ccn(-c2ccccc2)c(=O)n1 | – |
| Active | – | inactive | Nc1nc(=O)n(-c2cccc(-c3ccccc3)c2)cc1Cl | Active |
| inactive | inactive | – | Nc1nc(=O)n(-c2ccc(-c3ccccc3)cc2)cc1Cl | – |
